Assays:
[1] = Drug metabolism in human liver microsomes assessed as formation of N-(6-(2-hydroxyethoxy)-5-(2-hydroxyphenoxy)-2,2'-bipyrimidin-4-yl)-4-(perfluoropropan-2-yl)benzenesulfonamide at 5 uM in presence of NADPH after 30 mins by LC-MS/MS analysis; format: ADME; conditions: 0.5 h
How it was run: (§1)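 Substrate at 5 μM final in 100 mM potassium phosphate, pH 7.4, incubated with human liver microsomes or baculovirus-expressed recombinant CYP3A4, 2D6 or 2C9. Reaction started with 1 mM NADPH and run 0, 15 and 30 min at 37 °C. Stopped with ice-cold acetonitrile containing labetalol internal standard, then centrifuged. Supernatant analysed by LC-MS/MS on a C18 column at 40 °C. Blank was enzyme without substrate.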

[2] = target: T1, Endothelin receptor type B (Homo sapiens) (UniProt P24530); test: Antagonist activity at human recombinant ETB expressed in CHOK1 cells assessed as inhibition of endothelin-1-mediated Ca2+ mobilization at 100 nM by fluorimetric method relative to control; format: functional, cell-based; conditions: CHO-K1
T1 sequence (whole entry): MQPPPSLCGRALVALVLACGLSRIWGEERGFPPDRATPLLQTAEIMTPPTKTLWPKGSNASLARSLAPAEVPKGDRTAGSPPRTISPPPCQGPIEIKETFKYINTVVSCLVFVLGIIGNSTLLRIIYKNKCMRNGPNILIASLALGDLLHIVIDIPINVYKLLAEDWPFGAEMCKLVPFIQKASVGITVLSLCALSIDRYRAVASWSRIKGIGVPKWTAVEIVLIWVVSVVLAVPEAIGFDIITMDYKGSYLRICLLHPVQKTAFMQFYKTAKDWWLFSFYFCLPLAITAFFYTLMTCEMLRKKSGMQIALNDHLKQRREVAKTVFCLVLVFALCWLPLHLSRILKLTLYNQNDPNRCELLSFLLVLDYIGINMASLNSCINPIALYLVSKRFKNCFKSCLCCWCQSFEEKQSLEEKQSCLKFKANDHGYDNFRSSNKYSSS
How it was run: (§2)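 ETB functional assay run by Cerep in human recombinant CHO-k1 cells at 22 °C with fluorimetric read-out. Test solutions were 1, 10, 100 and 1000 nM. Agonist response is given as % of the control response to 100 nM endothelin-1. For antagonist mode, inhibition is given as % of the control endothelin-1 agonist response, with BQ-788 as reference antagonist.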

[3] = Drug metabolism in human liver microsomes assessed as formation of OH-substituted O-demethyl-4-(1,1,1,2,3,3,3-Heptafluoropropan-2-yl)-N-(6-(2-hydroxyethoxy)-5-(2-methoxyphenoxy)-2,2'-bipyrimidin-4-yl)benzenesulfonamide at 5 uM in presence of NADPH after 30 mins by LC-MS/MS analysis; format: ADME; conditions: 0.5 h
How it was run: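 Pooled human liver microsomes in 100 mM potassium phosphate, pH 7.4, with test compound at 5 μM final. Reaction started with 1 mM NADPH (final) and run at 37 °C in a shaking water bath for 0, 15 and 30 min. Stopped with an equal volume of ice-cold acetonitrile containing 0.6 μM labetalol as internal standard. Protein was spun out and the supernatant analysed by LC-MS/MS. Blank had no compound.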

Cytochrome P450 3A4 [4] = target: T2, Cytochrome P450 3A4 (Homo sapiens, UniProt P08684); test: Drug metabolism assessed as human recombinant CYP3A4-mediated formation of OH-substituted O-demethyl-4-(1,1,1,2,3,3,3-Heptafluoropropan-2-yl)-N-(6-(2-hydroxyethoxy)-5-(2-methoxyphenoxy)-2,2'-bipyrimidin-4-yl)benzenesulfonamide at 5 uM in presence of NADPH after 30 mins by LC-MS/MS analysis; format: ADME; conditions: recombinant enzyme, 0.5 h; how it was run: as §1
[5] = target: T1, Endothelin receptor type B (Homo sapiens); test: Agonist activity at human recombinant ETB receptor expressed in CHOK1 cells assessed as induction of Ca2+ mobilization at 10 nM by fluorimetric method relative to control; format: functional, cell-based; conditions: CHO-K1; how it was run: as §2
Cytochrome P450 3A4 [6] = target: T2, Cytochrome P450 3A4; test: Drug metabolism assessed as human recombinant CYP3A4-mediated formation of N-(6-(2-hydroxyethoxy)-5-(2-hydroxyphenoxy)-2,2'-bipyrimidin-4-yl)-4-(perfluoropropan-2-yl)benzenesulfonamide at 5 uM in presence of NADPH after 30 mins by LC-MS/MS analysis; format: ADME; conditions: recombinant enzyme, 0.5 h; how it was run: as §1
[7] = target: T1, Endothelin receptor type B (Homo sapiens); test: Antagonist activity at human recombinant ETB expressed in CHOK1 cells assessed as inhibition of endothelin-1-mediated Ca2+ mobilization at 1 nM by fluorimetric method relative to control; format: functional, cell-based; conditions: CHO-K1; how it was run: as §2
[8] = Drug metabolism in human liver microsomes assessed as formation of 4-(1,1,1,3,3,3-hexafluoro-2-methoxypropan-2-yl)-N-(6-(2-hydroxyethoxy)-5-(2-hydroxyphenoxy)-2,2'-bipyrimidin-4-yl)benzenesulfonamide at 5 uM in presence of NADPH after 30 mins by LC-MS/MS analysis; format: ADME; conditions: 0.5 h; how it was run: as §1
Cytochrome P450 3A4 [9] = target: T2, Cytochrome P450 3A4; test: Drug metabolism assessed as human recombinant CYP3A4-mediated formation of 4-(1,1,1,3,3,3-hexafluoro-2-methoxypropan-2-yl)-N-(6-(2-hydroxyethoxy)-5-(2-hydroxyphenoxy)-2,2'-bipyrimidin-4-yl)benzenesulfonamide at 5 uM in presence of NADPH after 30 mins by LC-MS/MS analysis; format: ADME; conditions: recombinant enzyme, 0.5 h; how it was run: as §1
[10] = Drug metabolism in human liver microsomes assessed as formation of 4-(1,1,1,3,3,3-hexafluoro-2-hydroxypropan-2-yl)-N-(6-(2-hydroxyethoxy)-5-(2-methoxyphenoxy)-2,2'-bipyrimidin-4-yl)benzenesulfonamide at 5 uM in presence of NADPH after 30 mins by LC-MS/MS analysis; format: ADME; conditions: 0.5 h; how it was run: as §1
Cytochrome P450 3A4 [11] = target: T2, Cytochrome P450 3A4; test: Drug metabolism assessed as human recombinant CYP3A4-mediated formation of 4-(1,1,1,3,3,3-hexafluoro-2-hydroxypropan-2-yl)-N-(6-(2-hydroxyethoxy)-5-(2-methoxyphenoxy)-2,2'-bipyrimidin-4-yl)benzenesulfonamide at 5 uM in presence of NADPH after 30 mins by LC-MS/MS analysis; format: ADME; conditions: recombinant enzyme, 0.5 h; how it was run: as §1

T2 sequence (P08684 whole entry): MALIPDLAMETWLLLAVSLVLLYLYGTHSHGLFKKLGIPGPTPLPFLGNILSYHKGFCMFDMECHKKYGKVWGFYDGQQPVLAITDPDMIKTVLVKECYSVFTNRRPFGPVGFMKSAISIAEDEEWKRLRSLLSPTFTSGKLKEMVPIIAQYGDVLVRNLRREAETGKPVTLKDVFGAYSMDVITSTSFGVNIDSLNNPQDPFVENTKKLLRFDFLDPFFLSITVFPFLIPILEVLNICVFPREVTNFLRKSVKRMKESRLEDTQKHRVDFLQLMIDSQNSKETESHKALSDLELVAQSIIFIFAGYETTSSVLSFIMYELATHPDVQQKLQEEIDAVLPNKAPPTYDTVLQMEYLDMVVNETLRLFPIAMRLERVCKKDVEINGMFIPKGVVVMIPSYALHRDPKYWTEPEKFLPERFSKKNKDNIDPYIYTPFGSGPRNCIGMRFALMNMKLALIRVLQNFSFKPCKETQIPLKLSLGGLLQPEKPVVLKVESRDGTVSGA

Drug metabolism [1]	inhibition [2] [%]	Drug metabolism [3]	Drug metabolism (Cytochrome P450 3A4 [4])	Activity [5] [%]	Drug metabolism (Cytochrome P450 3A4 [6])	inhibition [7] [%]	Drug metabolism [8]	Drug metabolism (Cytochrome P450 3A4 [9])	Drug metabolism [10]	Drug metabolism (Cytochrome P450 3A4 [11])	SMILES
Metabolite_Detected	8	Metabolite_Detected	Metabolite_Detected	-1	Metabolite_Detected	-5					COc1ccccc1Oc1c(NS(=O)(=O)c2ccc(C(F)(C(F)(F)F)C(F)(F)F)cc2)nc(-c2ncccn2)nc1OCCO
	11			0		4	Metabolite_Detected	Metabolite_Detected	Metabolite_Detected	Metabolite_Detected	COc1ccccc1Oc1c(NS(=O)(=O)c2ccc(C(OC)(C(F)(F)F)C(F)(F)F)cc2)nc(-c2ncccn2)nc1OCCO

— ChEMBL document CHEMBL3861962 (Eur J Med Chem, 2016)
